ChEMBL document CHEMBL1151950, “Antioxidant phenylethanoid glycosides and a neolignan from Jacaranda caucana” (J Nat Prod, 2009)

What was measured:
[1] = DPPH radical scavenging activity assessed as ratio of antioxidant concentration to drug level causing 50% decrease in DPPH level at steady state by microplate assay
[2] = Antioxidant activity assessed as protection against peroxyl radical-induced alkaline phosphatase activity loss by microplate assay; type: functional
In short: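 Pure compounds were tested in the microplate alkaline phosphatase (ALP) oxidation-protection assay. The reported value is EC50, the antioxidant concentration that protects ALP by 50% from peroxyl radical-induced loss of activity.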

**Q.** What does the source list for COc1cc([C@H]2Oc3c(OC)cc([C@@H](O)[C@@H](O)CO)cc3[C@@H]2CO)ccc1O[C@@H]1O[C@@H](C)[C@H](O)[C@@H](O)[C@H]1O?
**A.** Ratio [1]: 1.84; EC50 [2]: 9070 nM

**Q.** What does the source list for C[C@@H]1O[C@@H](O[C@@H]2[C@@H](O)[C@H](OCCc3ccc(O)c(O)c3)O[C@H](COC(=O)/C=C/c3ccc(O)c(O)c3)[C@H]2O)[C@H](O)[C@H](O)[C@H]1O [ISOACTEOSIDE]?
**A.** Ratio [1]: 0.07; EC50 [2]: 1200 nM

**Q.** Which results are given for COc1ccc(CCO[C@@H]2O[C@H](CO)[C@@H](OC(=O)/C=C/c3ccc(O)c(O)c3)[C@H](O[C@@H]3O[C@@H](C)[C@H](O)[C@@H](O)[C@H]3O)[C@H]2O)cc1O [JIONOSIDE D]?
**A.** Ratio [1]: 0.17; EC50 [2]: 1100 nM

**Q.** For O=c1c(O)c(-c2ccc(O)c(O)c2)oc2cc(O)cc(O)c12 [QUERCETIN], which Ratio [1] is on record?
**A.** 0.09

**Q.** And the EC50 [2]?
**A.** 1000 nM

**Q.** What does the source list for O=C(O)c1ccc(O)c(O)c1 [PROTOCATECHUIC ACID]?
**A.** Ratio [1]: 0.23; EC50 [2]: 2560 nM

**Q.** With C[C@@H]1O[C@@H](O[C@@H]2[C@@H](O)[C@H](OCCc3ccc(O)c(O)c3)O[C@H](COC(=O)CC3(O)CCC(=O)CC3)[C@H]2OC(=O)/C=C/c2ccc(O)c(O)c2)[C@H](O)[C@H](O)[C@H]1O as the molecule, how does the Ratio [1] read?
**A.** 0.079

**Q.** What about the EC50 [2] of the same molecule?
**A.** 1270 nM

**Q.** What does the source list for C[C@@H]1O[C@@H](O[C@@H]2[C@@H](O)[C@H](OCCc3ccc(O)c(O)c3)O[C@H](COC(=O)C[C@]3(O)CC[C@@H](O)CC3)[C@H]2OC(=O)/C=C/c2ccc(O)c(O)c2)[C@H](O)[C@H](O)[C@H]1O?
**A.** Ratio [1]: 0.098; EC50 [2]: 1270 nM

**Q.** Which results are given for C[C@@H]1O[C@@H](O[C@@H]2[C@@H](O)[C@H](OCCc3ccc(O)c(O)c3)O[C@H](CO)[C@H]2OC(=O)/C=C/c2ccc(O)c(O)c2)[C@H](O)[C@H](O)[C@H]1O [ACETOSIDE]?
**A.** Ratio [1]: 0.078; EC50 [2]: 1040 nM

**Q.** What does the source list for COc1ccc(CCO[C@@H]2O[C@H](CO)[C@@H](OC(=O)/C=C/c3ccc(O)c(OC)c3)[C@H](O[C@@H]3O[C@@H](C)[C@H](O)[C@@H](O)[C@H]3O)[C@H]2O)cc1O [MARTYNOSIDE A]?
**A.** Ratio [1]: 0.38; EC50 [2]: 2420 nM
